Results on 96 compounds are retold here after ChEMBL document CHEMBL4513216, “Probing the Open Global Health Chemical Diversity Library for Multistage-Active Starting Points for Next-Generation Antimalarials” (ACS Infect Dis, 2020).

Each structure is given as a SMILES string.

The data set in a line: Toxicity liver stage against HepG2, at 10uM. In kind it is cell-based. More on the design: test concentration 10 uM, cell line HepG2-A16-CD81EGFP. As to conditions: human, HepG2-A16-CD81EGFP cells; read-out: INHIBITION
An outline of the steps:
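Uninfected HepG2-A16-CD81EGFP cells, 3 × 10^3 per well, 1536-well, plated on prespotted compound at 10 μM final, parasite-free screening media added to match infected plates; puromycin 10 μM positive, DMSO 0.5% negative; run in parallel with 48 h PbLuc assay at 37 °C, 5% CO2; viability by CellTiter-Glo luminescence, normalized to controls.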
For `CCCc1ccc2oc(C(=O)N3CCC(O)CC3)c(C)c2c1`, the cytotoxicity at 10 µM came to 0.361%.

On to `CC(C)NC(=O)c1cccc(Oc2ccc3nncn3n2)c1`, for which the cytotoxicity at 10 µM was -13.3%.

With `Cn1cnc2ccc(NC(=O)CCCn3cccn3)cc2c1=O`, the cytotoxicity at 10 µM turned out to be 4.31%.

Take `COCCc1nnc(NC(=O)CSCc2ccccc2)o1`: the cytotoxicity at 10 µM is -3.75%.

Regarding `CCOCC1CN(C(=O)c2ccco2)Cc2nn(C)cc21` (stereo unspecified), the cytotoxicity at 10 µM is 3.86%.

In the case of `COc1ccc(-c2c(C)nn3c(=N)c(C#N)n[nH]c23)cc1`, the cytotoxicity at 10 µM was -8.26%.

Regarding `O=C1CSC(c2cccs2)c2cnn(C3CCCC3)c2N1` (stereo unspecified), the cytotoxicity at 10 µM was 5.99%.

For `Cc1nc(N2CCOCC2)nc2c1CCN(C(=O)NC1CCCC1)CC2`, the cytotoxicity at 10 µM was determined as 3.41%.

For `CC(C)NC(=O)C1(Cc2ccccc2-c2ccccc2)CCCNC1` (stereo unspecified), the cytotoxicity at 10 µM amounted to 3.05%.

In the case of `CN([C@@H]1CC[C@@H](N2CCOCC2)[C@@H]1O)S(=O)(=O)c1ccccc1`, the cytotoxicity at 10 µM stood at 2.77%.

On to `Cc1cc(C)nc(N2CCOC(c3cc(CCO)[nH]n3)C2)n1` (stereo unspecified), for which the cytotoxicity at 10 µM turned out to be 1.89%.

In the case of `Cc1c[nH]nc1C1CCCN(C(=O)Cn2cccn2)C1` (stereo unspecified), the cytotoxicity at 10 µM was -14.5%.

Regarding `CN(C)c1cc(C2CCCN(C(=O)Cn3cc(Cl)cn3)C2)ccn1` (stereo unspecified), the cytotoxicity at 10 µM was -23.2%.

For `CCn1ncc(CN2C[C@@H]3CCCN3C[C@H]2CCSC)c1C`, the cytotoxicity at 10 µM is -19.1%.

Take `COc1cccc(CC(=O)N2CCCC(c3n[nH]c4nccnc34)C2)c1` (stereo unspecified): the cytotoxicity at 10 µM stood at 4.62%.

Turning to `CCc1ccccc1C(=O)NS(=O)(=O)CCCC#N`, the cytotoxicity at 10 µM is -5.83%.

For the compound `O=C(Nc1cn[nH]c1)N1CCCCCC1c1ccncc1` (stereo unspecified), the cytotoxicity at 10 µM was -3.4%.

Take `CCC(O)CN(Cc1cccc(C(=O)N(C)C)c1)c1ccccc1` (stereo unspecified): the cytotoxicity at 10 µM came out at 0.503%.

With `O=C(Nc1ccc(-c2csnn2)cc1)N1CCN2CCCCC2C1` (stereo unspecified), the cytotoxicity at 10 µM was -7.23%.

For `Cc1nn(C)c(C)c1OCC(=O)N1CCCc2c(F)ccc(F)c21`, the cytotoxicity at 10 µM is 2.27%.

In the case of `O=S(=O)(NCc1ccnc(-n2ccnc2)c1)c1cncc(F)c1`, the cytotoxicity at 10 µM worked out at 1.28%.

Regarding `CCc1c(C(=O)N2CC(C)OC(C)(C)C2)cnn1-c1ccccn1` (stereo unspecified), the cytotoxicity at 10 µM is -2.51%.

Take `Cc1nnc2n1CCN(c1nc3ccccc3o1)C2`: the cytotoxicity at 10 µM came out at 3.51%.

Regarding `CN(Cc1ccc(Cl)s1)C(=O)NCCC(=O)N1CCCCCC1`, the cytotoxicity at 10 µM was -0.691%.

Take `Cc1nnc(CSc2ccc(C(F)(F)F)cn2)o1`: the cytotoxicity at 10 µM is -6.51%.

As to `Cn1cc(C(=O)N2CCCC2CCc2ccccc2)cn1` (stereo unspecified), the cytotoxicity at 10 µM came to 9.84%.

On to `CCc1noc(C)c1C(=O)NCc1cc[nH]n1`, for which the cytotoxicity at 10 µM is 3.44%.

As for `COC(=O)CNC(=O)c1scnc1C`, the cytotoxicity at 10 µM came out at 7.71%.

Regarding `CCNS(=O)(=O)C1CCN(C(=O)c2ccc(CC)o2)C1` (stereo unspecified), the cytotoxicity at 10 µM amounted to 5.45%.

For the compound `O=C(CCSc1ccccc1)NCCn1nc2ccccn2c1=O`, the cytotoxicity at 10 µM was -6.09%.

Consider `Cc1nc(C)n(CC2CCCCN2CCCS(C)(=O)=O)n1` (stereo unspecified), for which the cytotoxicity at 10 µM stood at 5.02%.

Regarding `CCC(O)CN1CCN(C(=O)CN(C)c2ccc(Cl)cn2)CC1` (stereo unspecified), the cytotoxicity at 10 µM turned out to be 0.684%.

Regarding `Cc1ccc(CS(=O)(=O)CC(=O)NCc2ccccc2F)cc1`, the cytotoxicity at 10 µM was determined as 0.515%.

`CCN1CCC(NC(=O)c2ccc(F)cc2I)CC1`: the cytotoxicity at 10 µM is -10%.

For `COc1ccccc1CNC1(CCO)CCOCC1`, the cytotoxicity at 10 µM turned out to be 20.5%.

As for `Cc1ccc(CC(=O)Nc2ccc(CS(C)(=O)=O)c(F)c2)cc1`, the cytotoxicity at 10 µM was -2.77%.

For `Cc1nnc2n1CCN(C(=O)CN1C(=O)CCCc3ccccc31)C2`, the cytotoxicity at 10 µM is -11.4%.

For the compound `Cc1nnc(CN(Cc2ccccc2C(F)(F)F)C2CC2)o1`, the cytotoxicity at 10 µM was 8.32%.

For the compound `CN(C)C(=O)Cc1ccccc1NCc1cccc2cccnc12`, the cytotoxicity at 10 µM was -1.81%.

Turning to `CN(C)CCN(Cc1cccc(F)c1)C(=O)c1ccc2nccn2c1`, the cytotoxicity at 10 µM was -0.0817%.

Turning to `O=C(CN1CCCNC1=O)Nc1ccccc1SC(F)(F)F`, the cytotoxicity at 10 µM is 12.7%.

Take `O=C(CC1=CCCCC1)NCCc1csc(N2CCCC2)n1`: the cytotoxicity at 10 µM is -7.63%.

In the case of `O=C(CSc1ccc2c(c1)OCCO2)NS(=O)(=O)C1CCCCC1`, the cytotoxicity at 10 µM is -3.69%.

`COC(=O)[C@H](C)NC(=O)c1cc(-c2cccc(Cl)c2)no1`: the cytotoxicity at 10 µM is -7.25%.

With `CCc1nccn1C1CCCN(C(=O)c2ccc3[nH]cnc3c2)C1` (stereo unspecified), the cytotoxicity at 10 µM is -7.66%.

Turning to `CS(=O)(=O)N1CCO[C@@H]2CN(C(=O)c3cccnc3)C[C@@H]2C1`, the cytotoxicity at 10 µM was found to be 7.64%.

Take `c1cnc(NCc2noc3c2CN(c2cnccn2)CC3)nc1`: the cytotoxicity at 10 µM turned out to be 0.774%.

For `Cc1cc(C(=O)NC2CCc3c(ccc(=O)n3CC(C)C)C2)no1` (stereo unspecified), the cytotoxicity at 10 µM came to 7.15%.

In the case of `CCN(CC)Cc1nc2c(o1)CN(C(=O)c1ccncc1F)C2`, the cytotoxicity at 10 µM was -109%.

Regarding `Cc1cnc(C(=O)N2CCC3(CCCN(c4nncs4)C3)C2)cn1` (stereo unspecified), the cytotoxicity at 10 µM is -103%.

Take `c1cncc(CN2CCCC3(COCCN(c4cncnc4)C3)C2)c1` (stereo unspecified): the cytotoxicity at 10 µM was -73.3%.

On to `CC1=N[C@@]2(CC[C@@H]3CN(S(=O)(=O)CC(C)C)C[C@@H]32)C(=O)N1CC1CC1`, for which the cytotoxicity at 10 µM is -66.6%.

Consider `Cc1cc(N2CCN(C(=O)c3cnn(C(C)C)c3)CC2)cc(C)n1`, for which the cytotoxicity at 10 µM was -15.2%.

On to `CCN(CCO)C[C@@H]1CN(c2cccc(C(F)(F)F)n2)C[C@@H]1CO`, for which the cytotoxicity at 10 µM is 0.855%.

In the case of `O=C(c1cnc(Nc2ccccc2)nc1)N1CCC(O)(CO)CC1`, the cytotoxicity at 10 µM was -0.756%.

`O=C(COCc1ccccc1)N1CCN(Cc2ccccc2F)C(=O)C1`: the cytotoxicity at 10 µM is -3.19%.

For `N[C@H]1CN(C(=O)c2ccccc2OCc2ccccc2)C[C@@H]1C1CC1`, the cytotoxicity at 10 µM is -3.57%.

For the compound `COCC1(C(=O)N[C@H]2CN(c3noc(C)n3)C[C@@H]2C2CC2)CCC1`, the cytotoxicity at 10 µM was -135%.

`CSCC[C@H](N)C(=O)NCc1cc2n(n1)CCCN(C(=O)N(C)C)C2`: the cytotoxicity at 10 µM amounted to 9.8%.

As to `COc1ccccc1OC1(C(=O)O)CCN(c2nccnc2OC)CC1`, the cytotoxicity at 10 µM is -6.25%.

As to `Cc1cc(C2CCC2)nc(N(C)CCc2ccccn2)n1`, the cytotoxicity at 10 µM was -3.09%.

On to `c1cc(-c2ccc(CN3CCC4(CCNCC4)CC3)s2)[nH]n1`, for which the cytotoxicity at 10 µM was -166%.

On to `C=C(C)COc1ccccc1C(=O)NCCc1nncn1C`, for which the cytotoxicity at 10 µM was -3.06%.

On to `CC(Oc1ccc2c(c1)OCO2)C(=O)N1CCC(c2ncc[nH]2)CC1` (stereo unspecified), for which the cytotoxicity at 10 µM is -2.58%.

On to `Cc1nn(C)c2nc(N(Cc3ccccn3)CC3CCCO3)sc12` (stereo unspecified), for which the cytotoxicity at 10 µM is -1.01%.

For `Cc1n[nH]c(C)c1Sc1ccccc1NC(=O)CN1CCCC1`, the cytotoxicity at 10 µM was -8.7%.

On to `Cc1cc2nc(C(C)C)cc(NCc3ccncc3)n2n1`, for which the cytotoxicity at 10 µM was 2.63%.

`CCn1ccnc1CN(C)C(=O)Cn1ccc2ccccc2c1=O`: the cytotoxicity at 10 µM came to 2.37%.

As to `COc1ccccc1CN1C(=O)O[C@@H]2CN(c3nccs3)C[C@@H]21`, the cytotoxicity at 10 µM is 6.27%.

As to `Cc1ccc(C(=O)N2Cc3ccccc3C2)cc1N1CCNC1=O`, the cytotoxicity at 10 µM was -13.9%.

As to `CC(C)n1ccnc1C1CCN(C(=O)c2cc[nH]n2)CC1`, the cytotoxicity at 10 µM was -3.28%.

In the case of `CCCN1CCCn2nc(CNS(=O)(=O)c3cccc(C#N)c3)cc2C1`, the cytotoxicity at 10 µM was -2.96%.

Regarding `Cc1ccsc1[C@@H]1CCN(C(=O)CCC(=O)N2CCCCCC2)C[C@H]1O`, the cytotoxicity at 10 µM is -1.72%.

For the compound `COCCOc1ccc(Cl)c(C(=O)N2CCN(CCO)CC2)n1`, the cytotoxicity at 10 µM is -4.33%.

With `Cc1noc(CN(C)C2CCCN(Cc3noc(C4CC4)n3)C2)n1` (stereo unspecified), the cytotoxicity at 10 µM is -2.19%.

As to `O=C(N1CCCC(n2cncn2)C1)C1(c2ccc(Cl)cc2)CCC1` (stereo unspecified), the cytotoxicity at 10 µM was -2.11%.

As to `CN(C)c1cc(C(=O)N2CCCCC2)ccn1`, the cytotoxicity at 10 µM is -4.63%.

Take `Cc1nc(C2CCCN2CC(=O)NCCOc2cccc(F)c2)no1` (stereo unspecified): the cytotoxicity at 10 µM was -16.3%.

For `COc1c(CNC(c2ccccc2F)c2nccn2C)c(C)nn1C` (stereo unspecified), the cytotoxicity at 10 µM was -13.9%.

Regarding `CCOc1ccccc1OC1CCN(C(=O)c2[nH]nc(C)c2Br)CC1`, the cytotoxicity at 10 µM was -8.75%.

In the case of `CC(=O)c1cccc(OCC(=O)NS(=O)(=O)c2cccs2)c1`, the cytotoxicity at 10 µM was -10.5%.

As for `Cc1cnn(CC2CCCCN2C(=O)Cc2ccc(C#N)cc2)c1` (stereo unspecified), the cytotoxicity at 10 µM is -7.09%.

Take `CN(C)c1ccc(C(=O)N2CCC(c3n[nH]c(C4CC4)n3)CC2)cc1`: the cytotoxicity at 10 µM was -2.42%.

On to `COc1ccccc1OCCNC(=O)N1CCC(n2cncn2)CC1`, for which the cytotoxicity at 10 µM amounted to 1.67%.

For `CCOc1cccc2c1OCC(C(=O)NS(=O)(=O)c1cncc(Br)c1)=C2`, the cytotoxicity at 10 µM is -0.713%.

Regarding `COc1cn(-c2ccccc2)nc1C(=O)NCCCN1CCCC(C)C1` (stereo unspecified), the cytotoxicity at 10 µM is -11.1%.

As to `CCCc1n[nH]c(C2CN(C(=O)c3cc(F)ccc3OC)CCO2)n1` (stereo unspecified), the cytotoxicity at 10 µM is -5.58%.

For the compound `CC(=O)N(Cc1ncc(C(C)C)o1)C1CCN(Cc2nccn2C)C1` (stereo unspecified), the cytotoxicity at 10 µM is -3.81%.

`Cc1nc(C)n(CC2CCCN(Cc3cccc(C#N)c3)C2)n1` (stereo unspecified): the cytotoxicity at 10 µM is -16%.

Consider `COc1ccccc1C(O)CNC(=O)Nc1ncccc1C` (stereo unspecified), for which the cytotoxicity at 10 µM was -8.65%.

Consider `Cc1ccc(-c2ncc(C(=O)NCCNc3ncccn3)s2)c(C)c1`, for which the cytotoxicity at 10 µM is -9.12%.

`Cc1cnn(CC2CN(Cc3nc(-c4ccoc4)no3)CCO2)c1` (stereo unspecified): the cytotoxicity at 10 µM was -9.63%.

Regarding `CC(=O)N1CCC2(CC1)CN(C)C(=O)C[C@H]2C(F)(F)F`, the cytotoxicity at 10 µM is -161%.

Regarding `CCCC(=O)N1CCOC2(COCCN(CC(=O)NC)C2)C1` (stereo unspecified), the cytotoxicity at 10 µM was -3.58%.

For `O=C(c1ccc(F)cc1)N1CCC2(CCN(Cc3ccccn3)C2=O)C1` (stereo unspecified), the cytotoxicity at 10 µM is -136%.

For `Cc1ccc(CN2Cc3c(C(=O)N4CCN(C)CC4)nn(C)c3C2)s1`, the cytotoxicity at 10 µM is -6.77%.
